Reference: ChEMBL document CHEMBL3351863, “Optimization of 2-phenyl-pyrimidine-4-carboxamides towards potent, orally bioavailable and selective P2Y(12) antagonists for inhibition of platelet aggregation” (Bioorg Med Chem Lett, 2014)
pIC50: −log10 of the molar value.

Target: P2Y purinoceptor 12 (Homo sapiens, UniProt Q9H244)
Assay: Displacement of [3H]-2-methyl-thio-adenosine 5'-diphosphate from human recombinant P2Y12 expressed in CHO cell membranes by scintillation counting method
Details: not given; call rule not given here
Procedure, shortened: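 CHO cells expressing recombinant P2Y₁₂ receptors, incubated with tritium-labeled 2-methyl-thio-adenosine 5'-diphosphate plus test compound; IC₅₀ from displacement curves, each point in triplicate; reference compound run with every compound set, and set re-analyzed if its IC₅₀ fell outside pre-set 95% confidence interval.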

Chain of P2Y purinoceptor 12 (Q9H244 whole entry): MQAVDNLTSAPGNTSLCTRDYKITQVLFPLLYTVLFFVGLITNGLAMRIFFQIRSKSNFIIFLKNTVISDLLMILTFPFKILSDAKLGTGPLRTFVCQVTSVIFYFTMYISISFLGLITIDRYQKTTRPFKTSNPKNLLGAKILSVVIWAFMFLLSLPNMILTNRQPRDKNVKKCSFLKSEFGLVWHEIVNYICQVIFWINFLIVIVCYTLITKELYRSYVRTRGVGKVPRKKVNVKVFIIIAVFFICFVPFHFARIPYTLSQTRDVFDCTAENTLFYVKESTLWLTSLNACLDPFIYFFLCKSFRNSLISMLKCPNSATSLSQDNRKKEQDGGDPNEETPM

SMILES	pIC50
CCOC(=O)N1CCN(C(=O)[C@H](CCC(=O)O)NC(=O)c2cc(C(C)C)nc(-c3ccccc3)n2)CC1	7.28
CCOC(=O)N1CCN(C(=O)[C@H](CCC(=O)O)NC(=O)c2cc([C@H]3C[C@@H]3COC)nc(-c3ccccc3)n2)CC1	7.82
CCOC(=O)N1CCN(C(=O)[C@H](CCC(=O)O)NC(=O)c2cc(N[C@@H]3CCOC3)nc(-c3ccccc3)n2)CC1	7.60

Test system: Platelet
Assay: Inhibition of ADP-induced platelet aggregation in human platelet rich plasma assessed as remaining activity at 500 nM by in-vitro light transmission aggregometry assay
Format: functional
Details: not given
Procedure, shortened: (§1)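 Light transmission aggregometry in human platelet-rich plasma; compound incubated, aggregation triggered with 3 µM ADP; remaining activity (RA) recorded at a single compound level (1000, 500 or 100 nM).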

SMILES	Activity [%]
CCOC(=O)N1CCN(C(=O)[C@H](CCC(=O)O)NC(=O)c2cc(C(C)C)nc(-c3ccccc3)n2)CC1	>60
CCOC(=O)N1CCN(C(=O)[C@H](CCC(=O)O)NC(=O)c2cc(N[C@@H]3CCOC3)nc(-c3ccccc3)n2)CC1	<30

Test system: Platelet
Assay: Inhibition of ADP-induced platelet aggregation in human platelet rich plasma assessed as remaining activity at 1000 nM by in-vitro light transmission aggregometry assay
Format: functional
Details: not given
Procedure, shortened: as §1

SMILES	Activity [%]
CCOC(=O)N1CCN(C(=O)[C@H](CCC(=O)O)NC(=O)c2cc(C(C)C)nc(-c3ccccc3)n2)CC1	>30

Test system: Platelet
Assay: Inhibition of ADP-induced platelet aggregation in human platelet rich plasma assessed as remaining activity at 100 nM by in-vitro light transmission aggregometry assay
Format: functional
Details: not given
Procedure, shortened: as §1

SMILES	Activity [%]
CCOC(=O)N1CCN(C(=O)[C@H](CCC(=O)O)NC(=O)c2cc(N[C@@H]3CCOC3)nc(-c3ccccc3)n2)CC1	<70

Test system: Platelet
Assay: Inhibition of ADP-induced platelet aggregation in human platelet rich plasma by in-vitro light transmission aggregometry assay
Format: functional
Details: Homo sapiens, Platelet, Plasma
Procedure, shortened: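 Human platelet-rich plasma incubated with compound, aggregation induced by 3 µM ADP and read by light transmission aggregometry; IC₅₀ derived from concentration–response curve.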

SMILES	pIC50
CCOC(=O)N1CCN(C(=O)[C@H](CCC(=O)O)NC(=O)c2cc(C(C)C)nc(-c3ccccc3)n2)CC1	5.94
CCOC(=O)N1CCN(C(=O)[C@H](CCC(=O)O)NC(=O)c2cc(N[C@@H]3CCOC3)nc(-c3ccccc3)n2)CC1	7.24

Same assay, conditions: platelet

SMILES	pIC50
CCOC(=O)N1CCN(C(=O)[C@H](CCC(=O)O)NC(=O)c2cc([C@H]3C[C@@H]3COC)nc(-c3ccccc3)n2)CC1	7.06

Test system: not listed separately
Assay: Potency shift, ratio of IC50 for inhibition of ADP-induced platelet aggregation in human platelet rich plasma to IC50 for displacement of [3H]-2-methyl-thio-adenosine 5'-diphosphate from human recombinant P2Y12 expressed in CHO cell membranes
Details: not given

SMILES	Ratio IC50
CCOC(=O)N1CCN(C(=O)[C@H](CCC(=O)O)NC(=O)c2cc(C(C)C)nc(-c3ccccc3)n2)CC1	22
CCOC(=O)N1CCN(C(=O)[C@H](CCC(=O)O)NC(=O)c2cc([C@H]3C[C@@H]3COC)nc(-c3ccccc3)n2)CC1	5.8
CCOC(=O)N1CCN(C(=O)[C@H](CCC(=O)O)NC(=O)c2cc(N[C@@H]3CCOC3)nc(-c3ccccc3)n2)CC1	2.3

Test system: not listed separately
Assay: Protein binding in human plasma
Format: ADME, cell-free
Details: read-out: PPB (converted)

SMILES	fraction unbound
CCOC(=O)N1CCN(C(=O)[C@H](CCC(=O)O)NC(=O)c2cc([C@H]3C[C@@H]3COC)nc(-c3ccccc3)n2)CC1	0.034
CCOC(=O)N1CCN(C(=O)[C@H](CCC(=O)O)NC(=O)c2cc(N[C@@H]3CCOC3)nc(-c3ccccc3)n2)CC1	0.085

Test system: not listed separately
Assay: Solubility in neutral pH
Format: physicochemical
Details: not given

SMILES	solubility
CCOC(=O)N1CCN(C(=O)[C@H](CCC(=O)O)NC(=O)c2cc(C(C)C)nc(-c3ccccc3)n2)CC1	soluble
CCOC(=O)N1CCN(C(=O)[C@H](CCC(=O)O)NC(=O)c2cc(N[C@@H]3CCOC3)nc(-c3ccccc3)n2)CC1	soluble

Test system: not listed separately
Assay: Solubility in basic pH
Format: physicochemical
Details: not given

SMILES	solubility
CCOC(=O)N1CCN(C(=O)[C@H](CCC(=O)O)NC(=O)c2cc(C(C)C)nc(-c3ccccc3)n2)CC1	soluble
CCOC(=O)N1CCN(C(=O)[C@H](CCC(=O)O)NC(=O)c2cc(N[C@@H]3CCOC3)nc(-c3ccccc3)n2)CC1	soluble

Target: T1, Cytochrome P450 3A4 (Homo sapiens, UniProt P08684)
T1 sequence (P08684 whole entry): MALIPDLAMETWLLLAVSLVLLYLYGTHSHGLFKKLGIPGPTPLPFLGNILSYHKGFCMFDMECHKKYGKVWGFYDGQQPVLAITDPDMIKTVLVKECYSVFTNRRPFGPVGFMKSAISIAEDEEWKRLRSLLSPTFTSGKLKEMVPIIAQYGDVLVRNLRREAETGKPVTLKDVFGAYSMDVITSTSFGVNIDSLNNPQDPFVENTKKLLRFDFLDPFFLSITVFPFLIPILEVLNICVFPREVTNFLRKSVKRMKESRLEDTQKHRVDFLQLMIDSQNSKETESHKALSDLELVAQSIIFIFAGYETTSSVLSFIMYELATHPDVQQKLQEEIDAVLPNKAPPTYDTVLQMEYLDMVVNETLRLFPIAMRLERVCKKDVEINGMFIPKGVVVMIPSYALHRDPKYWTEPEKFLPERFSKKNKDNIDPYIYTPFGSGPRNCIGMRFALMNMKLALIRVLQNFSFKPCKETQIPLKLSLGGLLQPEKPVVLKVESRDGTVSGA
Assay: Inhibition of CYP3A4 in human liver microsomes assessed as reduction in midazolam 1'-hydroxylation
Format: ADME
Details: not given

SMILES	inhibition (INH)
CCOC(=O)N1CCN(C(=O)[C@H](CCC(=O)O)NC(=O)c2cc(C(C)C)nc(-c3ccccc3)n2)CC1	Not Active
CCOC(=O)N1CCN(C(=O)[C@H](CCC(=O)O)NC(=O)c2cc(N[C@@H]3CCOC3)nc(-c3ccccc3)n2)CC1	Not Active

Target: T1, Cytochrome P450 3A4
Assay: Inhibition of CYP3A4 in human liver microsomes assessed as reduction in testosterone 6beta-hydroxylation
Format: ADME
Details: not given

SMILES	inhibition (INH)
CCOC(=O)N1CCN(C(=O)[C@H](CCC(=O)O)NC(=O)c2cc(C(C)C)nc(-c3ccccc3)n2)CC1	Not Active
CCOC(=O)N1CCN(C(=O)[C@H](CCC(=O)O)NC(=O)c2cc(N[C@@H]3CCOC3)nc(-c3ccccc3)n2)CC1	Not Active

Target: Cytochrome P450 2D6 (Homo sapiens, UniProt P10635)
Sequence (P10635 whole entry): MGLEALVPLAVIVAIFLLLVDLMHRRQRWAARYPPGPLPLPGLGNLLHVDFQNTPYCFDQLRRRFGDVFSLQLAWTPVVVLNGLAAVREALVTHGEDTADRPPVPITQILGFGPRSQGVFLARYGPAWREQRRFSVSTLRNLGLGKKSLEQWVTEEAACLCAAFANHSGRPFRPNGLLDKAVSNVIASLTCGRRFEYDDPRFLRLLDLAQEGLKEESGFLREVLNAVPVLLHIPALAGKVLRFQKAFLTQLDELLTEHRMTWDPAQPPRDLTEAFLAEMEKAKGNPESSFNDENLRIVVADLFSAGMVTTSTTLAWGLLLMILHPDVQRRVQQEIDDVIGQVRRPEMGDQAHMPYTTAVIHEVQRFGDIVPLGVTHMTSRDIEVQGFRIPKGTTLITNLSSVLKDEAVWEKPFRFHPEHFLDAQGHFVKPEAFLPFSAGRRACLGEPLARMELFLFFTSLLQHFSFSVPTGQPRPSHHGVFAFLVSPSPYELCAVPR
Assay: Inhibition of CYP2D6 in human liver microsomes assessed as reduction in dextromethorphan-O demethylation
Format: ADME
Details: not given

SMILES	inhibition (INH)
CCOC(=O)N1CCN(C(=O)[C@H](CCC(=O)O)NC(=O)c2cc(C(C)C)nc(-c3ccccc3)n2)CC1	Not Active
CCOC(=O)N1CCN(C(=O)[C@H](CCC(=O)O)NC(=O)c2cc(N[C@@H]3CCOC3)nc(-c3ccccc3)n2)CC1	Not Active

Target: Cytochrome P450 2C9 (Homo sapiens, UniProt P11712)
Sequence (P11712 whole entry): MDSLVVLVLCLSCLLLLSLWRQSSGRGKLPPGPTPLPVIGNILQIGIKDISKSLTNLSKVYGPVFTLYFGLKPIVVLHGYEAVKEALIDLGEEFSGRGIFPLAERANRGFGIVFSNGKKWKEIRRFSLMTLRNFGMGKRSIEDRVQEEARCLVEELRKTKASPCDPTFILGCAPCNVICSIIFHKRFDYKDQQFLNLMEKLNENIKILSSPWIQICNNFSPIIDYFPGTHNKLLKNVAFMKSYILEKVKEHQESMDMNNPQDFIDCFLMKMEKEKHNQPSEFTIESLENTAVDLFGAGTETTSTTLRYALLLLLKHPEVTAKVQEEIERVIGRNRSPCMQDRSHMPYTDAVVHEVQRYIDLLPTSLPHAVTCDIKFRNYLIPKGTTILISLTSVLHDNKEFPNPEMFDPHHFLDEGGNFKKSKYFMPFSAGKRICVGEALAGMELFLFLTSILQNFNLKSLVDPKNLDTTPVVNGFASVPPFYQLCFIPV
Assay: Inhibition of CYP2C9 in human liver microsomes assessed as reduction in diclofenac 4'-hydroxylation
Format: ADME
Details: not given

SMILES	inhibition (INH)
CCOC(=O)N1CCN(C(=O)[C@H](CCC(=O)O)NC(=O)c2cc(C(C)C)nc(-c3ccccc3)n2)CC1	Not Active
CCOC(=O)N1CCN(C(=O)[C@H](CCC(=O)O)NC(=O)c2cc(N[C@@H]3CCOC3)nc(-c3ccccc3)n2)CC1	Not Active

Test system: Liver microsome
Assay: Metabolic stability assay in human liver microsomes assessed as parent drug disappearance at 1 uM after 20 mins by HPLC and mass spectrometry method
Format: ADME
Details: not given

SMILES	Stability
CCOC(=O)N1CCN(C(=O)[C@H](CCC(=O)O)NC(=O)c2cc(C(C)C)nc(-c3ccccc3)n2)CC1	Stable
CCOC(=O)N1CCN(C(=O)[C@H](CCC(=O)O)NC(=O)c2cc(N[C@@H]3CCOC3)nc(-c3ccccc3)n2)CC1	Stable

Test system: Liver microsome
Assay: Metabolic stability assay in rat liver microsomes assessed as parent drug disappearance at 1 uM after 20 mins by HPLC and mass spectrometry method
Format: ADME
Details: not given

SMILES	Stability
CCOC(=O)N1CCN(C(=O)[C@H](CCC(=O)O)NC(=O)c2cc(C(C)C)nc(-c3ccccc3)n2)CC1	Stable
CCOC(=O)N1CCN(C(=O)[C@H](CCC(=O)O)NC(=O)c2cc(N[C@@H]3CCOC3)nc(-c3ccccc3)n2)CC1	Stable

Target: Voltage-gated inwardly rectifying potassium channel KCNH2 (Homo sapiens, UniProt Q12809)
Sequence (Q12809 whole entry): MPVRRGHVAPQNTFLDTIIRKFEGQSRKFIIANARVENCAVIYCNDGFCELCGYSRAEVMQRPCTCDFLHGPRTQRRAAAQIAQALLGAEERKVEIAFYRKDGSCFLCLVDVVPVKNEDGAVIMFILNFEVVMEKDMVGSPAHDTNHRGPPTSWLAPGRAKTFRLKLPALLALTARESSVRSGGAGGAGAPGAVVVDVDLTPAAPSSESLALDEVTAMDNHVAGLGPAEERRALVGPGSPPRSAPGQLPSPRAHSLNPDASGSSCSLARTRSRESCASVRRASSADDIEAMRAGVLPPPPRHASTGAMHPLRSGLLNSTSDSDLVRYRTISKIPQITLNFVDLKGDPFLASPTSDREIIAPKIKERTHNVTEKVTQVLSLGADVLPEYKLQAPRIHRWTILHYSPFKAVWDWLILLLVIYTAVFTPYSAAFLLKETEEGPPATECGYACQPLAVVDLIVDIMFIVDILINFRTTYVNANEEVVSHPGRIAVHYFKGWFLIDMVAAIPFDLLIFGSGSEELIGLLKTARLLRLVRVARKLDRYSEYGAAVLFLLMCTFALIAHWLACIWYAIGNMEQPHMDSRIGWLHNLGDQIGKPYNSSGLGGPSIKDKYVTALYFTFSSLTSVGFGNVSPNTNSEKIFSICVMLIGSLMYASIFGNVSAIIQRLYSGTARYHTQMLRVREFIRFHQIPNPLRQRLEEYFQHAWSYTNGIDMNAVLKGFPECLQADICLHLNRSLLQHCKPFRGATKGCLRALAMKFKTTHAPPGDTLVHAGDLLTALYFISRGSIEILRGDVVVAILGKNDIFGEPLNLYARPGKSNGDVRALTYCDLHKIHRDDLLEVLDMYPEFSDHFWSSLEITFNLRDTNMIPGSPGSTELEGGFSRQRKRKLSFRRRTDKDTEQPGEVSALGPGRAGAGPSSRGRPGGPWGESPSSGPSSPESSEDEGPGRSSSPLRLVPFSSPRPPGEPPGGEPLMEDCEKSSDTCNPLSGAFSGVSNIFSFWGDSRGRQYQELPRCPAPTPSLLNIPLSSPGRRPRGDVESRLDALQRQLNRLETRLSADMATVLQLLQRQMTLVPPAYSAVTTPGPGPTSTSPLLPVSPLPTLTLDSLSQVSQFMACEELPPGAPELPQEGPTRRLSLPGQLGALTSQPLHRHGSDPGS
Assay: Inhibition of human ERG expressed in HEK cells by patch-clamp assay
Format: cell-based
Details: hek293

SMILES	inhibition (INH)
CCOC(=O)N1CCN(C(=O)[C@H](CCC(=O)O)NC(=O)c2cc(C(C)C)nc(-c3ccccc3)n2)CC1	Not Active
CCOC(=O)N1CCN(C(=O)[C@H](CCC(=O)O)NC(=O)c2cc(N[C@@H]3CCOC3)nc(-c3ccccc3)n2)CC1	Not Active
